Compounds with a hit are over-represented: about 2.1% of the library has one in this group of screens.
Pemphigus Ab inh: inhibitors of pemphigus antibody binding to human desmoglein-3 | binding (percent of control), % at 10 µM | AID 588358 | 0.48% of 310,000 active | DSG3-coupled beads, scFv-anti-DSG3-GFP binding, flow cytometry; hits give low values;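 active means binding more than 3 SD below its plate's average and above zero; inconclusive means below that plate limit but binding exactly zero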;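 further: hits lower antibody fragment binding to DSG3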
RanGTP-Impb inh: inhibitors of RanGTP-importin-beta interaction, primary screen, biochemical, FRET, CFP-Ran, YFP-importin-beta, homogeneous | cell-free CFP-Ran/YFP-importin-beta FRET ratio | inhibition, % (test concentration not listed) | 1.1% of 300,000 active | AID 2216;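 active means more than half of the replicate wells show a fall in the fluorescence ratio signal beyond about 16%, limit read from the data, passing the limit was not always enough; inconclusive means exactly half of the replicate wells pass the set limit; inactive means fewer than half of replicates pass the limit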;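 further: 0% = DMSO wells and 100% = Ran loaded with GDP instead of GTP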
p-CIP stab down: lowers stability of the mouse p/CIP coactivator protein; Q05BA5; F442A p/CIP-EGFP cells, EGFP fluorescence, 16 h; decrease of EGFP signal, % at 10 µM; 0.01% of 290,000 active;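 active means EGFP signal decrease of at least 30% at 10 µM or well 3 SD below plate mean, unless failing retest; inactive means the rest, including hits failing retest or dose response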
Runt-SMMHC FRET: Runt domain-CBFb-SMMHC interaction inhibition. AID 1434. Cerulean-Runt/Venus-CBFb-SMMHC FRET ratio 530/480, 1 h. inhibition, % at 20 µM. 0.74% of 220,000 active;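 active means mean inhibition across duplicate retests at 20 µM reaching about 50%, limit read from the data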;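 further: 0% = DMSO wells and 100% = wells with excess untagged CBFb-SMMHC; inhibitors lower the FRET ratio by blocking Runt binding to CBFb-SMMHC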
Target sequence (Q01196 whole entry, looked up, the tested form may be a part): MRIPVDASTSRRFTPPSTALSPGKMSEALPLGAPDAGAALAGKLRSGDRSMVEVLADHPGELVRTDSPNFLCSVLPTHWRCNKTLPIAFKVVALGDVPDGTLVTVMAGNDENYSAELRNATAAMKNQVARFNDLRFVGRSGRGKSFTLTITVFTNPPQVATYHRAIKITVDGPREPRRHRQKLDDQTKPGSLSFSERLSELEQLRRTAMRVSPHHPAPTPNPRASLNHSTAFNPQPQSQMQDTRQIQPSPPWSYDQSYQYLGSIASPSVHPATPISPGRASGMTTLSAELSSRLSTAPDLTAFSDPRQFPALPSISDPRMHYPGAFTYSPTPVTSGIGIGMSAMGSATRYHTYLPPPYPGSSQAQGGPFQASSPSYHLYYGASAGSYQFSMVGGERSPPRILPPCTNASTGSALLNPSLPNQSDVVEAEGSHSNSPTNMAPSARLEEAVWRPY
Target sequence (Q13951 whole entry, looked up, the tested form may be a part): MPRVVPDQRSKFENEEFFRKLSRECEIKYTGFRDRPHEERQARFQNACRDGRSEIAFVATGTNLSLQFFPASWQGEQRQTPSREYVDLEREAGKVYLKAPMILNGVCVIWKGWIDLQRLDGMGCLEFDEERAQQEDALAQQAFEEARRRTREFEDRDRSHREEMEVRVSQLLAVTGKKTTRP
Hck-Nef inh: inhibitors of human Hck kinase activated by Nef; Recombinant Hck-YEEI plus Nef, Z-Lyte FRET kinase assay; AID 463187; inhibition, % at 20 µM; 0.68% of 220,000 active; P08631;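 active means Hck-Nef kinase inhibition above about 50%, limit read from the data; inactive means inhibition below that limit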;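 further: 0% = DMSO with Hck plus Nef and 100% = Hck alone without Nef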
Runt-CBFb FRET: blocks binding of human RUNX1 Runt domain to CBFb | Q01196+Q13951 | Cerulean-Runt/Venus-CBFb FRET ratio 530/480, 1 h | inhibition, % at 20 µM | 0.46% of 220,000 active;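 active means inhibition over about 50% at 20 µM in the single-dose screen, limit read from the data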;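 further: 0% = DMSO wells and 100% = excess unlabeled CBFb competitor control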
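Measured by: fluorescence energy transfer, 422 nm excitation, 530/480 nm emission; Assay system: Cerulean-Runt domain; Medium: Tris pH 7.5 buffer with BSA; Measure: loss of energy transfer signal; Controls: 5 µM unlabeled CBFb as full-inhibition high control; Incubation: protein complex preformed 1 h, compound exposure 1 h, room temperature, dark.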
The depositor's hits bear a star; ? = inconclusive; nt = not tested or not shown.

SMILES	Pemphigus Ab inh	RanGTP-Impb inh	p-CIP stab down	Runt-SMMHC FRET	Hck-Nef inh	Runt-CBFb FRET
CN(C)c1ccc(C(CNC(=O)c2ccco2)N2CCCC2)cc1 (configuration not stated)	nt	3.9	4.2	nt	nt	nt
CCc1ccc(Cc2cnc(NC(=O)C3=NCCN3)s2)cc1	77.6	-1.6	-3.7	3.2	-25.2	2.7
CC(C)c1ccc(NC(=O)CN2C(=O)COc3ccc(S(=O)(=O)N4CCOCC4)cc32)cc1	74.2*	0.8	-2.9	nt	nt	nt
N=c1c(S(=O)(=O)c2ccc(Cl)cc2)cc2c(=O)n3ccccc3nc2n1C1CCCC1	115.6	131.6*	-1.0	nt	nt	nt
N=C1C(c2nc3ccccc3s2)=C(O)CN1NC(=O)c1ccco1	75.7*	-0.2	1.6	0.6	4.9	-1.1
COCC(=O)Nc1cc(C)c2c(=O)oc3ccccc3c2n1	100.2	3.0	-12.1	-1.3	5.6	-0.1
CCCC(C(=O)Nc1cccc(S(=O)(=O)N2CCCC2)c1)c1ccccc1 (configuration not stated)	8.0*	-4.4	nt	nt	nt	nt
NC(=O)NC(CC(=O)OCC(=O)Nc1nnc(-c2ccccc2)o1)c1ccc(Cl)cc1 (configuration not stated)	103.5	nt	nt	nt	nt	nt
COc1ccc(Cn2c(=N)c(C(=O)NCC3CCCO3)cc3c(=O)n4ccccc4nc32)cc1 (configuration not stated)	116.6	22.6*	-12.5	nt	nt	nt
c1ccc(-c2ccc(-c3ccccn3)s2)nc1	113.5	17.8*	-1.8	3.7	-4.7	-3.4
CCn1c(C)nc2cc(C(=O)NNC(=O)CCC3CCCCC3)ccc21	62.6*	3.3	-7.4	-5.3	7.0	-1.4
CCN(CC)c1ccc2cc(-c3nnc(-c4ccccc4)o3)c(=O)oc2c1	?	114.5*	-101.7	82.8*	6.2	5.4
COc1cccc(C2C(C#N)=C(C)NC3=C2C(=O)CC(C)(C)C3)c1 (configuration not stated)	100.4	1.8	2.4	55.0*	17.8	16.6
Cn1nnnc1SCC(=O)Nc1ccc(Oc2ccccc2)cc1	100.4	0.5	-5.0	-1.1	10.5	-0.3
CCN(CC)c1ccc(/C=N\NC(=O)c2cccc3cc[nH]c23)cc1	nt	1.7	14.6	70.7	-7.8	-21.4
Cc1ccc(S(=O)(=O)NC(=NC2CCCCC2)c2ccc(Cl)cc2)cc1	84.8	-0.7	4.9	nt	nt	nt
O=C(COc1ccccc1Cl)NCCCNC(=O)c1cnccn1	nt	4.4	5.1	nt	nt	nt
O=C(NCCCc1ccccc1)c1cc(COc2ccc(F)cc2Cl)on1	34.6*	2.6	-3.4	nt	nt	nt
Cc1ccc(C)c(NC(=O)Cn2nnc(-c3ccc(N4CCOCC4)cc3)n2)c1	99.4	-5.8	-33.5	0.8	26.5	-2.4
CN1CC=C2C(C#N)=C(N)C(C#N)(C#N)C(CCc3ccccc3)C2C1 (configuration not stated)	nt	-2.2	8.1	78.7*	9.6	103.2*
CC(C)CC1NC(=O)N(CC(=O)Nc2ccc(-c3ccccc3)cc2)C1=O (configuration not stated)	104.0	nt	nt	nt	nt	nt
CCCC(=O)Nc1nc(-c2ccc(Cl)s2)cs1	94.3	0.6	7.7	0.4	20.8	-0.9
N#CC1=C(N)Oc2cc(N)ccc2C1c1ccccc1Cl (configuration not stated)	103.6	133.0*	8.5	nt	nt	nt
CN(N)C(=S)Nc1ccc(F)cc1	107.9	3.4	9.9	1.8	-4.4	0.8
Cc1cc(C(=O)N2CCN(S(C)(=O)=O)CC2)sc1-c1ccccc1	85.9*	2.4	-5.9	-1.2	3.7	-0.9
SMILES	Pemphigus Ab inh	RanGTP-Impb inh	p-CIP stab down	Runt-SMMHC FRET	Hck-Nef inh	Runt-CBFb FRET
Cc1cc(C(=O)N2CCN(c3ncccn3)CC2)sc1-c1ccccc1	97.0	-0.1	nt	nt	-0.3	nt
O=C1C=C(NCc2ccc3c(c2)OCO3)CC(c2ccccc2)C1 (configuration not stated)	nt	-1.8	6.3	3.4	16.6	-0.7
CC(C)N1CCc2c(sc(NC(=O)c3ccc4ccccc4c3)c2C(N)=O)C1	90.7	147.7*	-102.5	nt	nt	nt
CCCCc1cc(=O)oc2cc(OCC(=O)Nc3ccccn3)ccc12	nt	0.1	-7.0	nt	nt	nt
Nc1cc(-c2ccccc2)n2c(n1)nc1ccccc12	100.9	7.6	-3.8	-0.7	23.6	1.1
O=C(O)CC(C(=O)O)N1C(=O)/C(=C/C=C/c2ccco2)SC1=S (configuration not stated)	77.0	-5.2	-4.0	-2.4	71.4*	38.9
CN(C)c1cc(Cl)c2nonc2c1N	112.2	1.0	-11.7	-2.1	-1.6	2.1
O=C(CN1CCN(Cc2ccccc2)CC1)Nc1cccc(C(F)(F)F)c1	110.8	0.6	7.7	-2.8	0.5	-3.3
COc1ccccc1-n1cnc2c(c1=O)c1nc3ccccc3nc1n2-c1ccc(C)c(C)c1	34.6*	2.7	-2.7	-17.1	19.5	-11.4
Cc1ccc2cc3c(NC(=O)C4CCCO4)nn(CC(C)C)c3nc2c1 (configuration not stated)	98.2	31.4*	-2.8	32.3	11.2	21.1
COc1ccccc1C1C(C#N)=C(N)Oc2cc(C)n(CCCn3ccnc3)c(=O)c21 (configuration not stated)	nt	-3.8	1.2	-4.8	1.3	2.7
COc1ccc(C(=O)Nc2cc(C)c3c(=O)oc4ccccc4c3n2)cc1	-3.5*	0.5	-3.4	-3.0	4.1	-2.0
CC(C)N1CCN(C(=O)c2ccc(NC(=O)c3ccc(Br)o3)cc2)CC1	67.9*	nt	nt	nt	nt	nt
O=C(NC(Cc1ccccc1)C(=O)O)/C(=C/c1ccc(Br)cc1)NC(=O)c1ccc(Br)o1 (configuration not stated)	105.7	23.9*	-15.8	nt	nt	nt
CN1c2ccccc2C(O)=C(C(=S)Nc2ccccc2)S1(=O)=O	nt	7.8	4.7	5.3	2.3	3.6
CC1=CC(C#N)(C#N)C(C#N)(C#N)C(c2ccccc2)N1 (configuration not stated)	nt	5.1	-8.9	-3.2	2.5	0.0
COc1ccc2nc(-c3ccco3)c(-c3ccco3)nc2c1	91.1	53.8*	-8.1	-22.4	0.6	6.4
Cc1csc(NC(=O)c2cc(=O)[nH]c3ccccc23)n1	91.6	4.1	2.2	68.8*	12.1	30.3
COC(=O)CCC(=O)OC1(C)C(=O)C=C2C=C(c3ccsc3)OC=C2C1=O (configuration not stated)	43.1*	-8.4	nt	nt	nt	nt
CCCN(C(=O)c1cc(-c2ccco2)nc2ccccc12)c1c(N)n(Cc2ccccc2)c(=O)[nH]c1=O	86.6*	0.6	nt	nt	nt	nt
CC(C)c1ccc(C2C3CSCC=C3C(C#N)=C(N)C2(C#N)C#N)cc1 (configuration not stated)	nt	16.4*	-7.1	-24.2	3.7	-8.6
Cc1c(Cl)c(=O)n2c(=O)c(Cl)c(C)n12	97.5	128.3*	2.4	86.1*	-67.8	20.8
N#Cc1c(-c2ccccc2)cc2nc3ccccc3n2c1N	91.9	17.2*	-6.2	10.3	4.7	7.2

Screens as filed in PubChem BioAssay.
